Source: ChEMBL document CHEMBL3526142, “Biotransformation of a novel antimitotic agent, I-387, by mouse, rat, dog, monkey, and human liver microsomes and in vivo pharmacokinetics in mice” (Drug Metab Dispos, 2011)

What was measured:
[1] = Drug level in monkey liver microsomes assessed as compound retention time treated with 0.5 uM I-387 after 2 hrs by LC-MS/MS analysis; assay type: ADME, Macaca mulatta; conditions: rhesus monkey
Summary of the method: (§1)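 Pooled liver microsomes (1 mg/ml protein) incubated with 0.5 µM substrate and 3 mM NADPH in 65 mM potassium phosphate, pH 7.4, 1% methanol, at 37°C for 2 h. Stopped with ice-cold acetonitrile containing internal standard, centrifuged. Supernatant analysed by LC-MS/MS on a C18 column, 15-min gradient, with product ion scans for metabolite identification.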

Liver = assay: Drug level in mouse liver microsomes assessed as compound retention time treated with 0.5 uM I-387 after 2 hrs by LC-MS/MS analysis; assay type: ADME; summary of the method: as §1
Liver microsome [2] = assay: Drug level in human liver microsomes assessed as compound retention time treated with 0.5 uM I-387 after 2 hrs by LC-MS/MS analysis; assay type: ADME; summary of the method: as §1
[3] = Retention time of the compound at 0.5 uM by LC-MS/MS analysis; assay type: physicochemical
Summary of the method: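 After a 2 h incubation at 37°C with liver microsomes (1 mg/ml protein, 3 mM NADPH, 0.5 μM substrate, pH 7.4 phosphate buffer), samples were quenched with acetonitrile and centrifuged. Supernatant separated on a C18 column (15 min run, linear gradient 100% A to 100% B over 7 min) with LC-MS/MS ion trap detection.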

Liver microsome [4] = assay: Drug level in rat liver microsomes assessed as compound retention time treated with 0.5 uM I-387 after 2 hrs by LC-MS/MS analysis; assay type: ADME; summary of the method: as §1
Liver microsome [5] = assay: Drug level in dog liver microsomes assessed as compound retention time treated with 0.5 uM I-387 after 2 hrs by LC-MS/MS analysis; assay type: ADME, Canis lupus familiaris; summary of the method: as §1

- Drug metabolism [1]: metabolite_detected
- Drug metabolism (Liver): metabolite_detected
- Drug metabolism (Liver microsome [2]): metabolite_detected
- Retention_time [3]: 10.5 min
- Drug metabolism (Liver microsome [4]): metabolite_detected
- Drug metabolism (Liver microsome [5]): metabolite_detected
SMILES: COc1cc(C(O)c2cccc(-c3cc4ccccc4[nH]3)c2)cc(OC)c1OC (stereo unspecified)
